Laboratory results published in ChEMBL document CHEMBL4689842, “EUbOPEN Chemogenomics Library wave 1” (2021).

Test system: U2OS
Assay: Multiplex assay against U2OS
Assay type: toxicity, cell-based
Settings: human
Method in brief: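 Tubulin, mitochondrial-mass and membrane-permeability phenotypes are per cents of healthy-nucleus cells. Cells were gated by CellPathfinder machine learning into Hoechst high-intensity objects or normal cells, normal cells into healthy, pyknosed or fragmented nuclei, and pyknosed cells into mitotic or apoptotic. Before that, live cells stained at seeding with Hoechst33342, BioTracker Green Microtubule Cytoskeleton Dye, MitoTracker Red and Annexin V Alexa Fluor 680 were imaged on a CQ1 microscope at 37°C and 5% CO2 after compound addition.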

[1] = 12 h, 1 µM, compound concentration 1 uM, replicate 1
[2] = 12 h, 1 µM, compound concentration 1 uM, replicate 2
[3] = 12 h, 10 µM, compound concentration 10 uM, replicate 1
[4] = 12 h, 10 µM, compound concentration 10 uM, replicate 2
[5] = 24 h, 1 µM, compound concentration 1 uM, replicate 1
[6] = 24 h, 1 µM, compound concentration 1 uM, replicate 2
[7] = 24 h, 10 µM, compound concentration 10 uM, replicate 1
[8] = 24 h, 10 µM, compound concentration 10 uM, replicate 2
[9] = 48 h, 1 µM, compound concentration 1 uM, replicate 1
[10] = 48 h, 1 µM, compound concentration 1 uM, replicate 2
[11] = 48 h, 10 µM, compound concentration 10 uM, replicate 1
[12] = 48 h, 10 µM, compound concentration 10 uM, replicate 2

Structure (SMILES): CN1C(=O)[C@@H](NC(=O)c2cc3ccccc3[nH]2)N=C(c2ccccc2)c2ccccc21 [DEVAZEPIDE]
- Population Fragmented Nuclei (%) [1]: 12%
- Population Healthy Nuclei (%) [1]: 76%
- Population Hoechst High Intensity Objects (%) [1]: 7%
- Population Membrane Permeable-Phenotype (%) [1]: 3%
- Population Mitochondria Different-Phenotype (%) [1]: 17%
- Population Normal (%) [1]: 92%
- Population Pyknosed Nuclei (%) [1]: 11%
- Population Tubulin-Different-Phenotype (%) [1]: 21%
- Total Cell Count [1]: 144
- Population Apoptotic (%) [2]: 33%
- Population Fragmented Nuclei (%) [2]: 4%
- Population Healthy Nuclei (%) [2]: 85%
- Population Hoechst High Intensity Objects (%) [2]: 5%
- Population Membrane Permeable-Phenotype (%) [2]: 9%
- Population Mitochondria Different-Phenotype (%) [2]: 23%
- Population Mitotic Cells (%) [2]: 66%
- Population Normal (%) [2]: 94%
- Population Pyknosed Nuclei (%) [2]: 9%
- Population Tubulin-Different-Phenotype (%) [2]: 10%
- Total Cell Count [2]: 68
- Population Apoptotic (%) [3]: 52%
- Population Fragmented Nuclei (%) [3]: 11%
- Population Healthy Nuclei (%) [3]: 72%
- Population Hoechst High Intensity Objects (%) [3]: 6%
- Population Membrane Permeable-Phenotype (%) [3]: 21%
- Population Mitochondria Different-Phenotype (%) [3]: 45%
- Population Mitotic Cells (%) [3]: 47%
- Population Normal (%) [3]: 93%
- Population Pyknosed Nuclei (%) [3]: 15%
- Population Tubulin-Different-Phenotype (%) [3]: 70%
- Total Cell Count [3]: 117
- Population Apoptotic (%) [4]: 33%
- Population Fragmented Nuclei (%) [4]: 20%
- Population Healthy Nuclei (%) [4]: 75%
- Population Hoechst High Intensity Objects (%) [4]: 7%
- Population Membrane Permeable-Phenotype (%) [4]: 37%
- Population Mitochondria Different-Phenotype (%) [4]: 48%
- Population Mitotic Cells (%) [4]: 66%
- Population Normal (%) [4]: 92%
- Population Pyknosed Nuclei (%) [4]: 5%
- Population Tubulin-Different-Phenotype (%) [4]: 66%
- Total Cell Count [4]: 65
- Population Apoptotic (%) [5]: 31%
- Population Fragmented Nuclei (%) [5]: 10%
- Population Healthy Nuclei (%) [5]: 76%
- Population Hoechst High Intensity Objects (%) [5]: 5%
- Population Membrane Permeable-Phenotype (%) [5]: 1%
- Population Mitochondria Different-Phenotype (%) [5]: 14%
- Population Mitotic Cells (%) [5]: 68%
- Population Normal (%) [5]: 94%
- Population Pyknosed Nuclei (%) [5]: 13%
- Population Tubulin-Different-Phenotype (%) [5]: 12%
- Total Cell Count [5]: 173
- Population Apoptotic (%) [6]: 37%
- Population Fragmented Nuclei (%) [6]: 7%
- Population Healthy Nuclei (%) [6]: 82%
- Population Hoechst High Intensity Objects (%) [6]: 1%
- Population Membrane Permeable-Phenotype (%) [6]: 3%
- Population Mitochondria Different-Phenotype (%) [6]: 10%
- Population Mitotic Cells (%) [6]: 62%
- Population Normal (%) [6]: 98%
- Population Pyknosed Nuclei (%) [6]: 10%
- Population Tubulin-Different-Phenotype (%) [6]: 6%
- Total Cell Count [6]: 79
- Population Apoptotic (%) [7]: 87%
- Population Fragmented Nuclei (%) [7]: 22%
- Population Healthy Nuclei (%) [7]: 49%
- Population Hoechst High Intensity Objects (%) [7]: 6%
- Population Membrane Permeable-Phenotype (%) [7]: 29%
- Population Mitochondria Different-Phenotype (%) [7]: 29%
- Population Mitotic Cells (%) [7]: 12%
- Population Normal (%) [7]: 93%
- Population Pyknosed Nuclei (%) [7]: 27%
- Population Tubulin-Different-Phenotype (%) [7]: 47%
- Total Cell Count [7]: 123
- Population Apoptotic (%) [8]: 92%
- Population Fragmented Nuclei (%) [8]: 28%
- Population Hoechst High Intensity Objects (%) [8]: 7%
- Population Membrane Permeable-Phenotype (%) [8]: 19%
- Population Mitochondria Different-Phenotype (%) [8]: 45%
- Population Mitotic Cells (%) [8]: 7%
- Population Normal (%) [8]: 92%
- Population Pyknosed Nuclei (%) [8]: 22%
- Population Tubulin-Different-Phenotype (%) [8]: 51%
- Total Cell Count [8]: 68
- Population Apoptotic (%) [9]: 33%
- Population Fragmented Nuclei (%) [9]: 9%
- Population Healthy Nuclei (%) [9]: 82%
- Population Hoechst High Intensity Objects (%) [9]: 3%
- Population Membrane Permeable-Phenotype (%) [9]: 4%
- Population Mitochondria Different-Phenotype (%) [9]: 14%
- Population Mitotic Cells (%) [9]: 66%
- Population Normal (%) [9]: 96%
- Population Pyknosed Nuclei (%) [9]: 8%
- Population Tubulin-Different-Phenotype (%) [9]: 8%
- Total Cell Count [9]: 231
- Population Apoptotic (%) [10]: 50%
- Population Fragmented Nuclei (%) [10]: 8%
- Population Healthy Nuclei (%) [10]: 78%
- Population Hoechst High Intensity Objects (%) [10]: 1%
- Population Membrane Permeable-Phenotype (%) [10]: 5%
- Population Mitochondria Different-Phenotype (%) [10]: 18%
- Population Mitotic Cells (%) [10]: 50%
- Population Normal (%) [10]: 98%
- Population Pyknosed Nuclei (%) [10]: 12%
- Population Tubulin-Different-Phenotype (%) [10]: 16%
- Total Cell Count [10]: 96
- Population Apoptotic (%) [11]: 89%
- Population Fragmented Nuclei (%) [11]: 21%
- Population Healthy Nuclei (%) [11]: 37%
- Population Hoechst High Intensity Objects (%) [11]: 5%
- Population Membrane Permeable-Phenotype (%) [11]: 31%
- Population Mitochondria Different-Phenotype (%) [11]: 38%
- Population Mitotic Cells (%) [11]: 10%
- Population Normal (%) [11]: 94%
- Population Pyknosed Nuclei (%) [11]: 41%
- Population Tubulin-Different-Phenotype (%) [11]: 45%
- Total Cell Count [11]: 124
- Population Apoptotic (%) [12]: 92%
- Population Fragmented Nuclei (%) [12]: 24%
- Population Healthy Nuclei (%) [12]: 50%
- Population Hoechst High Intensity Objects (%) [12]: 13%
- Population Membrane Permeable-Phenotype (%) [12]: 55%
- Population Mitochondria Different-Phenotype (%) [12]: 55%
- Population Mitotic Cells (%) [12]: 7%
- Population Normal (%) [12]: 86%
- Population Pyknosed Nuclei (%) [12]: 24%
- Population Tubulin-Different-Phenotype (%) [12]: 58%
- Total Cell Count [12]: 66
